According to ChEMBL document CHEMBL3621130, “Identification and characterization of β-sitosterol target proteins” (Bioorg Med Chem Lett, 2015):
Activity calls are given as the source filed them. The calls are words filed in the database; no cut-off is given here.

Tests used:
Format in all cases: cell-based
[1] = biological target: T1, Peroxisomal multifunctional enzyme type 2 (Mus musculus) (UniProt P51660); assay: Binding affinity to 17beta-HSD4 in mouse LPS-treated RAW264.7 cells at 200 nM by Western blot analysis
T1 sequence (whole entry): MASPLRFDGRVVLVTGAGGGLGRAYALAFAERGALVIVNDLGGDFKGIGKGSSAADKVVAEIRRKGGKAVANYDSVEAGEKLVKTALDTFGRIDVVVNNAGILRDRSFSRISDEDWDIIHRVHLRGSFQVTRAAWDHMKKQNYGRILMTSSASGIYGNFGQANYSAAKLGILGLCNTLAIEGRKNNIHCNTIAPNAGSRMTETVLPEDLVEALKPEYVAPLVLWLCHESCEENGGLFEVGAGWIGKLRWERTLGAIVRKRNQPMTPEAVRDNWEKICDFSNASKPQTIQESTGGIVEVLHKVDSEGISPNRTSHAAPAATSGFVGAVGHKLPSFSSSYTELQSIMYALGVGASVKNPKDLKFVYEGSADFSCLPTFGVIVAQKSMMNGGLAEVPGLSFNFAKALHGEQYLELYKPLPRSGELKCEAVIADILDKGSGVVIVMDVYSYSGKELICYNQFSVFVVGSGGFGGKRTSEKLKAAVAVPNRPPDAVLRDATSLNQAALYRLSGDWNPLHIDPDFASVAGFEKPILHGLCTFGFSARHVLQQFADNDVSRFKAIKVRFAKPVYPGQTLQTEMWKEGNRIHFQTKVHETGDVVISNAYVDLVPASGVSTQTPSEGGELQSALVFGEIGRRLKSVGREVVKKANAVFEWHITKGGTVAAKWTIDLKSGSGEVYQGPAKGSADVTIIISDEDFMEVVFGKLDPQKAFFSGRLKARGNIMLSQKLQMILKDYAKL
In short: (§1)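 Streptavidin affinity pull-down was run side by side in lysates from LPS-treated and untreated mouse Raw264.7 macrophages. Biotin, biotinylated β-sitosterol or biotinylated cholesterol was used at 200 nM for 17β-HSD4 and 600 nM for E-Syt1. Probe incubation with lysate was 2 h, followed by overnight streptavidin agarose capture.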

[2] = biological target: T1, Peroxisomal multifunctional enzyme type 2 (Mus musculus); assay: Binding affinity to 17beta-HSD4 in mouse RAW264.7 cells at 200 nM by Western blot analysis; in short: as §1
[3] = biological target: T2, 3-oxo-5-alpha-steroid 4-dehydrogenase 1 (Homo sapiens) (UniProt P18405); assay: Binding affinity to S5A1 in human DU145 cells at 200 to 600 nM by affinity chromatography analysis; settings: DU-145
T2 sequence (whole entry): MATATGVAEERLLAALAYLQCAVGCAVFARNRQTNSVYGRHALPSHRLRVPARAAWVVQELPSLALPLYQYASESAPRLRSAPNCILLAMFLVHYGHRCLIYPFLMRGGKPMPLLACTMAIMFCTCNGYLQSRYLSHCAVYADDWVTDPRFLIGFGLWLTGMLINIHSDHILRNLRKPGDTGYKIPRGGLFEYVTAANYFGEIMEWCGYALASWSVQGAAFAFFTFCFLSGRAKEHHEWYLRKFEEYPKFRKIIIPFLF

[4] = biological target: T3, Peroxisomal multifunctional enzyme type 2 (Homo sapiens) (UniProt P51659); assay: Binding affinity to 17beta-HSD4 in human PC3 cells at 200 nM by affinity chromatography analysis; settings: PC-3
T3 sequence (whole entry): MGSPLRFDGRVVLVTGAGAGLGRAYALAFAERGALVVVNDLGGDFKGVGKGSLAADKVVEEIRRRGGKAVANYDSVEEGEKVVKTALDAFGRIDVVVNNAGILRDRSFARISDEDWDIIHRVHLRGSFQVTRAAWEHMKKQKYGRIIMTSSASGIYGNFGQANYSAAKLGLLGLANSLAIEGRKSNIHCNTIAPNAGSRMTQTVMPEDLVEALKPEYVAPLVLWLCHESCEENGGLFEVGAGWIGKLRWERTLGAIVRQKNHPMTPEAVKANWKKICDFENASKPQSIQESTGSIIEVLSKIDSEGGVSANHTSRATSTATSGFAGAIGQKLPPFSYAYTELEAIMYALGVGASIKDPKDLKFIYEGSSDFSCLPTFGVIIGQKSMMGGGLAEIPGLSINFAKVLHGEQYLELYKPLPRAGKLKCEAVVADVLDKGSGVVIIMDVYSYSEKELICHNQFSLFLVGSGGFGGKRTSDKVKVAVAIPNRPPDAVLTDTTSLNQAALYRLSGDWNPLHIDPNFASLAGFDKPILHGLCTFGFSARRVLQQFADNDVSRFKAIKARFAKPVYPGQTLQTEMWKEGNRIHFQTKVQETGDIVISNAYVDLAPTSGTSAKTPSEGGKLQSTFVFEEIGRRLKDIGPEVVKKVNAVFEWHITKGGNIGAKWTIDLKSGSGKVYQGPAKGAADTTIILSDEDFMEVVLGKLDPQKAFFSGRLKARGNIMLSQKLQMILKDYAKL

[5] = biological target: T2, 3-oxo-5-alpha-steroid 4-dehydrogenase 1 (Homo sapiens); assay: Binding affinity to S5A1 in human PC3 cells at 200 to 600 nM by affinity chromatography analysis; settings: PC-3
[6] = biological target: T3, Peroxisomal multifunctional enzyme type 2 (Homo sapiens); assay: Binding affinity to 17beta-HSD4 in human DU145 cells at 200 nM by affinity chromatography analysis; settings: DU-145
[7] = biological target: T4, Extended synaptotagmin-1 (Homo sapiens) (UniProt Q9BSJ8); assay: Binding affinity to E-Syt1 in human DU145 cells at 600 nM by affinity chromatography analysis; settings: DU-145
T4 sequence (whole entry): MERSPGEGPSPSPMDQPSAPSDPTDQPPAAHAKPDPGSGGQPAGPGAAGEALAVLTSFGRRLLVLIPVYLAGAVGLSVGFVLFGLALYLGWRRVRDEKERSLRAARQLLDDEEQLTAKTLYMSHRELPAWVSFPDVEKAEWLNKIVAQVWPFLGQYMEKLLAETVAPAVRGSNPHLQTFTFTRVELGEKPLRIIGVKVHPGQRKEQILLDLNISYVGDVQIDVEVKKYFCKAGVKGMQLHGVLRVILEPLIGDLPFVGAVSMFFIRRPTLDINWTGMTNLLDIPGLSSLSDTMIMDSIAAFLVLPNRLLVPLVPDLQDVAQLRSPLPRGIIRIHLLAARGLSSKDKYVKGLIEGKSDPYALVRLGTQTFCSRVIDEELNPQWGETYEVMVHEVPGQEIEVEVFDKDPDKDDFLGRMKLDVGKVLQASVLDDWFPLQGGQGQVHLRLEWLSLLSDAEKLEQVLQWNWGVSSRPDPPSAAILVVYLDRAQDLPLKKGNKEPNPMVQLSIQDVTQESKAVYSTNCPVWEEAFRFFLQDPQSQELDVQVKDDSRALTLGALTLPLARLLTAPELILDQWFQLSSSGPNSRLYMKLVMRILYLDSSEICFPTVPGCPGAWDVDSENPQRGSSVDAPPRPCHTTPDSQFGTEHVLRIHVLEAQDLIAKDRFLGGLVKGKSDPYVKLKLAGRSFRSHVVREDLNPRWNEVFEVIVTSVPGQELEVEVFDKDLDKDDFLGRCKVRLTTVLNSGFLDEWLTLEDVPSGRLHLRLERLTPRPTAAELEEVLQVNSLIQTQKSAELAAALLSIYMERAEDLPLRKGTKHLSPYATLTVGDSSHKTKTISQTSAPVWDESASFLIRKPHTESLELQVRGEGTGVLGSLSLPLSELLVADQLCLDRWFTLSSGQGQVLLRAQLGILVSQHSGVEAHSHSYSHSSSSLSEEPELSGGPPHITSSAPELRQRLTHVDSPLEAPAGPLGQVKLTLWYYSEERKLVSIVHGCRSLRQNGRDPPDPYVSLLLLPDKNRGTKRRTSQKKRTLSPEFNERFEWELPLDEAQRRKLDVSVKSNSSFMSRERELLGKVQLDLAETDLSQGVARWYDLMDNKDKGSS

[8] = biological target: T5, Extended synaptotagmin-1 (Mus musculus) (UniProt Q3U7R1); assay: Binding affinity to E-Syt1 in mouse RAW264.7 cells at 600 nM by Western blot analysis; in short: as §1
T5 sequence (whole entry): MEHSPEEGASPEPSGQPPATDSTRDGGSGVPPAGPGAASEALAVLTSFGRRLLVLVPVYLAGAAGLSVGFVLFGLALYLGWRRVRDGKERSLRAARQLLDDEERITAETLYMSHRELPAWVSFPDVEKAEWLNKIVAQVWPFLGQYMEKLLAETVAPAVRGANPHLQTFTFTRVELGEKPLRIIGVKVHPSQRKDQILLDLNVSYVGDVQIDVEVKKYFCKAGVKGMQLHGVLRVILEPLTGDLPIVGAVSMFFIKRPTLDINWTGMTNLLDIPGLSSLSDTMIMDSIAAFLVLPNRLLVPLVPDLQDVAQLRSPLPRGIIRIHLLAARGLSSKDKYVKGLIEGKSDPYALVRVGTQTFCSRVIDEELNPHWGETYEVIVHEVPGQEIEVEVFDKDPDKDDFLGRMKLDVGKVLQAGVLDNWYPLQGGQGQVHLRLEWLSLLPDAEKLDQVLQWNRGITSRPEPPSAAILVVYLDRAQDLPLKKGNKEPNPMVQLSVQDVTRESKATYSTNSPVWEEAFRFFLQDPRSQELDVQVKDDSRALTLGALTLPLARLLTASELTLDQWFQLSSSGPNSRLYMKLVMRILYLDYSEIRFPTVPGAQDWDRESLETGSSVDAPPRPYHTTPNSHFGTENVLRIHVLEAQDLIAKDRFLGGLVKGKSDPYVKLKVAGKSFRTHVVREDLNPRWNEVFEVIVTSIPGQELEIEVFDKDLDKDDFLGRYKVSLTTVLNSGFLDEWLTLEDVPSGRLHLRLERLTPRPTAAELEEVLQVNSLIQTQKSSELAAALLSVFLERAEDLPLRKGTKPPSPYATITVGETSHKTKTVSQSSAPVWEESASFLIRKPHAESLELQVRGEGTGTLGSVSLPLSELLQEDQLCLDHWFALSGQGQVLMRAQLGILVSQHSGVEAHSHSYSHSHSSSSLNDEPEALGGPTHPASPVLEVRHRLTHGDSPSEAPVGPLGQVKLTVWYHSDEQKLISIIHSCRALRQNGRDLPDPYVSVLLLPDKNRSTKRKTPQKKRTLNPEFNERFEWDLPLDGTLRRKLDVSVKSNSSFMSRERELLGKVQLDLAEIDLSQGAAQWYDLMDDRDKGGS

[9] = biological target: T5, Extended synaptotagmin-1 (Mus musculus); assay: Binding affinity to E-Syt1 in mouse RAW264.7 cells at 600 nM after 2 hrs by MALDI mass spectrometry analysis; in short: as §1
[10] = biological target: T5, Extended synaptotagmin-1 (Mus musculus); assay: Binding affinity to E-Syt1 in mouse LPS-treated RAW264.7 cells at 600 nM by Western blot analysis; in short: as §1
[11] = biological target: T5, Extended synaptotagmin-1 (Mus musculus); assay: Binding affinity to E-Syt1 in mouse LPS-treated RAW264.7 cells at 600 nM after 2 hrs by MALDI mass spectrometry analysis
[12] = biological target: T1, Peroxisomal multifunctional enzyme type 2 (Mus musculus); assay: Binding affinity to 17beta-HSD4 in mouse LPS-treated RAW264.7 cells at 200 nM after 2 hrs by MALDI mass spectrometry analysis
[13] = biological target: T1, Peroxisomal multifunctional enzyme type 2 (Mus musculus); assay: Binding affinity to 17beta-HSD4 in mouse RAW264.7 cells at 200 nM after 2 hrs by MALDI mass spectrometry analysis; in short: as §1
[14] = biological target: T4, Extended synaptotagmin-1 (Homo sapiens); assay: Binding affinity to E-Syt1 in human PC3 cells at 600 nM by affinity chromatography analysis; settings: PC-3

| SMILES | Activity [1] | Activity [2] | Activity [3] | Activity [4] | Activity [5] | Activity [6] | Activity [7] | Activity [8] | Activity [9] | Activity [10] | Activity [11] | Activity [12] | Activity [13] | Activity [14] |
| --- | --- | --- | --- | --- | --- | --- | --- | --- | --- | --- | --- | --- | --- | --- |
| CC(C)CCC[C@@H](C)[C@H]1CC[C@H]2[C@@H]3CC=C4C[C@@H](OCc5cn(CCOCCOCCOCCNC(=O)CCCC[C@@H]6SC[C@@H]7NC(=O)N[C@@H]76)nn5)CC[C@]4(C)[C@H]3CC[C@]12C | Active | Active | inactive | Active | inactive | Active |  |  |  |  |  |  |  |  |
| CC[C@H](CC[C@@H](C)[C@H]1CC[C@H]2[C@@H]3CC=C4C[C@@H](OCc5cn(CCOCCOCCOCCNC(=O)CCCC[C@@H]6SC[C@@H]7NC(=O)N[C@@H]76)nn5)CC[C@]4(C)[C@H]3CC[C@]12C)C(C)C | Active | Active | inactive | Active | inactive | Active | Active | Active | Active | Active | Active | Active | Active | Active |
